Reference: ChEMBL document CHEMBL2396518, “A facile synthesis, anti-inflammatory and analgesic activity of isoxazolyl-2,3-dihydrospiro[benzo[f]isoindole-1,3'-indoline]-2',4,9-triones” (2013)

Experiments:
Assay type in all cases: functional
Mus musculus [1] = experiment: Analgesic activity in Swiss albino mouse assessed as inhibition of acetic acid-induced writhing at 50 mg/kg, po administered 30 mins followed by acetic acid challenge measured for 20 mins relative to control
How it was run: (§1)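 Mice were fasted 18 h with water ad libitum and split into 6 groups. Test agents were dosed orally at 50 mg/kg, with diclofenac 50 mg/kg as standard. After 30 min, 1.0% v/v acetic acid was given ip at 1 mL/100 g. Writhes were counted over 20 min. % inhibition = (mean control writhes − mean test writhes)/mean control writhes × 100. Results are mean ± S.E.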

Rattus norvegicus [2] = experiment: Antiinflammatory activity in carrageenan-induced Wistar rat paw edema model assessed as paw volume at 100 mg/kg, po administered 30 mins prior to carrageenan challenge measured at 6 hrs by plethysmographic analysis (reference value: 0.96 +/- 0.03 ml)
Rattus norvegicus [3] = experiment: Antiinflammatory activity in carrageenan-induced Wistar rat paw edema model assessed as paw volume at 100 mg/kg, po administered 30 mins prior to carrageenan challenge measured at 4 hrs by plethysmographic analysis (reference value: 1.2 +/- 0.05 ml)
Rattus norvegicus [4] = experiment: Antiinflammatory activity in carrageenan-induced Wistar rat paw edema model assessed as paw volume at 100 mg/kg, po administered 30 mins prior to carrageenan challenge measured at 2 hrs by plethysmographic analysis (reference value: 1.07 +/- 0.08 ml)
Rattus norvegicus [5] = experiment: Antiinflammatory activity in carrageenan-induced Wistar rat paw edema model assessed as paw volume at 100 mg/kg, po administered 30 mins prior to carrageenan challenge measured at 1 hr by plethysmographic analysis (reference value: 0.90 +/- 0.05 ml)
Mus musculus [6] = experiment: Analgesic activity in Swiss albino mouse assessed as inhibition of acetic acid-induced writhing at 50 mg/kg administered 30 mins followed by acetic acid challenge measured for 20 mins relative to control; how it was run: as §1

SMILES | inhibition in vivo at 50 mg/kg (Mus musculus [1]) [%] | Activity (Rattus norvegicus [2]) [mL] | Activity (Rattus norvegicus [3]) [mL] | Activity (Rattus norvegicus [4]) [mL] | Activity (Rattus norvegicus [5]) [mL] | inhibition in vivo at 50 mg/kg (Mus musculus [6]) [%]
Cc1noc(/C=C/c2ccccc2)c1N1CC2=C(C(=O)c3ccccc3C2=O)C12C(=O)Nc1ccccc12 (stereo unspecified) | 22.4 | 0.6 | 0.75 | 0.84 | 0.75 | –
Cc1ccc(/C=C/c2onc(C)c2N2CC3=C(C(=O)c4ccccc4C3=O)C23C(=O)Nc2ccccc23)cc1 (stereo unspecified) | 26.3 | 0.54 | 0.69 | 0.8 | 0.7 | –
COc1ccc(/C=C/c2onc(C)c2N2CC3=C(C(=O)c4ccccc4C3=O)C23C(=O)Nc2ccccc23)cc1 (stereo unspecified) | 19.6 | 0.6 | 0.65 | 0.91 | 0.8 | –
Cc1noc(/C=C/c2ccc(Cl)cc2)c1N1CC2=C(C(=O)c3ccccc3C2=O)C12C(=O)Nc1ccccc12 (stereo unspecified) | 50.4 | 0.41 | 0.65 | 0.69 | 0.54 | –
Cc1noc(/C=C/c2ccc(Cl)cc2Cl)c1N1CC2=C(C(=O)c3ccccc3C2=O)C12C(=O)Nc1ccccc12 (stereo unspecified) | 44.8 | 0.32 | 0.54 | 0.71 | 0.57 | –
Cc1noc(/C=C/c2c(Cl)cccc2Cl)c1N1CC2=C(C(=O)c3ccccc3C2=O)C12C(=O)Nc1ccccc12 (stereo unspecified) | 48.3 | 0.4 | 0.67 | 0.7 | 0.54 | –
Cc1noc(/C=C/c2ccccc2O)c1N1CC2=C(C(=O)c3ccccc3C2=O)C12C(=O)Nc1ccccc12 (stereo unspecified) | 20.4 | 0.52 | 0.8 | 0.81 | 0.78 | –
Cc1noc(/C=C/c2ccccc2)c1N1CC2=C(C(=O)c3ccccc3C2=O)C12C(=O)Nc1ccc(Cl)cc12 (stereo unspecified) | 16.5 | 0.63 | 0.82 | 0.83 | 0.82 | –
COc1ccc2c(c1)C1(C(=O)N2)C2=C(CN1c1c(C)noc1/C=C/c1ccccc1)C(=O)c1ccccc1C2=O (stereo unspecified) | 18.4 | 0.6 | 0.81 | 0.91 | 0.73 | –
Cc1ccc2c(c1)C1(C(=O)N2)C2=C(CN1c1c(C)noc1/C=C/c1ccccc1)C(=O)c1ccccc1C2=O (stereo unspecified) | 19.5 | 0.55 | 0.83 | 0.89 | 0.77 | –
O=C(O)Cc1ccccc1Nc1c(Cl)cccc1Cl [DICLOFENAC] | – | – | – | – | – | 53.6
